Here are results for 14 molecules from ChEMBL document CHEMBL1921707 (J Med Chem, 2011).

Common to all, as to format: cell-based
In one assay the target is Histamine H3 receptor (Homo sapiens, UniProt Q9Y5N1). As to the kind of experiment: Displacement of [3H]histamine from human H3 receptor expressed in HEK293 cells after 1 to 1.5 hrs by scintillation counting.
In assay [1] the target is Histamine H4 receptor (Homo sapiens, UniProt Q9H3N8). As to the kind of experiment: Displacement of [3H]histamine from human H4 receptor expressed in HEK293 cells after 1 to 1.5 hrs by scintillation counting. On the technique in general: Loss of bound radioactivity is the signal in a displacement assay; it reports binding, not function.
Assay [2] addresses Histamine H4 receptor (Homo sapiens, UniProt Q9H3N8, T323M). As to the kind of experiment: Displacement of [3H]histamine from human H4 receptor T6.55M mutant expressed in HEK293 cells after 1 to 1.5 hrs by scintillation counting.
Assay [3] concerns the target Histamine H4 receptor (Homo sapiens, UniProt Q9H3N8, V102A). As to the kind of experiment: Displacement of [3H]histamine from human H4 receptor V3.40A mutant expressed in HEK293 cells after 1 to 1.5 hrs by scintillation counting.
The target of assay [4] is Histamine H4 receptor (Homo sapiens, UniProt Q9H3N8, E182Q). As to the kind of experiment: Displacement of [3H]JNJ7777120 from human H4 receptor E5.46Q mutant expressed in HEK293 cells after 1 to 1.5 hrs by scintillation counting. In a few lines: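 HEK293T cells transiently transfected (PEI method) with human H4R E5.46Q cDNA, membranes harvested 2 days later. Crude membranes in 50 mM Tris-HCl pH 7.4 with ~10 nM [3H]JNJ-7777120 and compound at 1 pM to 0.1 mM, room temperature, shaking. Separation by filtration on PEI-presoaked GF/C, ice-cold Tris washes. pKi as mean ± SEM of at least three experiments run in triplicate.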

Assay [5] concerns the target Histamine H4 receptor (Homo sapiens, UniProt Q9H3N8, Q347L). As to the kind of experiment: Displacement of [3H]histamine from human H4 receptor Q7.42L mutant expressed in HEK293 cells after 1 to 1.5 hrs by scintillation counting.
Assay [6] addresses Histamine H4 receptor (Homo sapiens, UniProt Q9H3N8, N147Y). As to the kind of experiment: Displacement of [3H]histamine from human H4 receptor N4.57Y mutant expressed in HEK293 cells after 1 to 1.5 hrs by scintillation counting.
Assay [7] addresses Histamine H4 receptor (Homo sapiens, UniProt Q9H3N8, T178A). As to the kind of experiment: Displacement of [3H]histamine from human H4 receptor T5.42A mutant expressed in HEK293 cells after 1 to 1.5 hrs by scintillation counting.

Sequence of Histamine H4 receptor (Homo sapiens, UniProt Q9H3N8) (Q9H3N8 whole entry): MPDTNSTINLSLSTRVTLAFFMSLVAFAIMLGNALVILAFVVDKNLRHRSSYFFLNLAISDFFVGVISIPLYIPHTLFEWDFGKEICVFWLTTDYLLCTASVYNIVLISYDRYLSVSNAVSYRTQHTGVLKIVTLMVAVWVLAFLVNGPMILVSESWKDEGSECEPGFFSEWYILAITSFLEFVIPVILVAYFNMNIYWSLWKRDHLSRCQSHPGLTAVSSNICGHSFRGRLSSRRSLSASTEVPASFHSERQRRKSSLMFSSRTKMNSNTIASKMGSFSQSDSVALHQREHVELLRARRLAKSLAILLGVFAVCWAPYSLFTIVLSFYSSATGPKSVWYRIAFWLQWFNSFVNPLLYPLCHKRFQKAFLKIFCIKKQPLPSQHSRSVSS
Sequence of Histamine H3 receptor (Q9Y5N1 whole entry): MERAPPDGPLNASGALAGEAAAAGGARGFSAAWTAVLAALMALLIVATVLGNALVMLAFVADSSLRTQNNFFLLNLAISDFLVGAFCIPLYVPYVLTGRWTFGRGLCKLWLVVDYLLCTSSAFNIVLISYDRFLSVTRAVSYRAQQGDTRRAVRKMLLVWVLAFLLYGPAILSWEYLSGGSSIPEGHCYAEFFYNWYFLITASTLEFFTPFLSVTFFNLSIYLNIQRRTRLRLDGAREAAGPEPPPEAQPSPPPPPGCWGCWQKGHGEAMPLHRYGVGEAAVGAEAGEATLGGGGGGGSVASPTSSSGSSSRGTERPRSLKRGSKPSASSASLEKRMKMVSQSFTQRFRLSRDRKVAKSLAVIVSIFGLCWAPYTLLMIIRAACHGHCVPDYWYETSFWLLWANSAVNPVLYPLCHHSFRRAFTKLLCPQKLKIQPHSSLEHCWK
Sequence of Histamine H4 receptor (Homo sapiens, UniProt Q9H3N8, T323M) (Q9H3N8 whole entry T323M): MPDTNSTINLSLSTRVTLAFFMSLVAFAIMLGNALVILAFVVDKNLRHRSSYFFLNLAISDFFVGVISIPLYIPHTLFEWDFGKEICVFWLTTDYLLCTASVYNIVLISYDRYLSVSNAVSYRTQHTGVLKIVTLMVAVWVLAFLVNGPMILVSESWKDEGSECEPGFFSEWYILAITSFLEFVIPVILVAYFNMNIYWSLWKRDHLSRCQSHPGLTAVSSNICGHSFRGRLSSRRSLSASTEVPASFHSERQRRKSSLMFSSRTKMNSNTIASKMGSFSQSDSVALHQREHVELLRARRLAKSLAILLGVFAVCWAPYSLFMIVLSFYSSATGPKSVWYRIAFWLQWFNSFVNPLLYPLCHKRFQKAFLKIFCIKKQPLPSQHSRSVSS
Sequence of Histamine H4 receptor (Homo sapiens, UniProt Q9H3N8, E182Q) (Q9H3N8 whole entry E182Q): as the sequence (Q9H3N8 whole entry T323M) above, with E182Q, M323T counted along it
Sequence of Histamine H4 receptor (Homo sapiens, UniProt Q9H3N8, Q347L) (Q9H3N8 whole entry Q347L): as the sequence (Q9H3N8 whole entry T323M) above, with M323T, Q347L counted along it
Sequence of Histamine H4 receptor (Homo sapiens, UniProt Q9H3N8, V102A) (Q9H3N8 whole entry V102A): as the sequence (Q9H3N8 whole entry T323M) above, with V102A, M323T counted along it
Sequence of Histamine H4 receptor (Homo sapiens, UniProt Q9H3N8, N147Y) (Q9H3N8 whole entry N147Y): as the sequence (Q9H3N8 whole entry T323M) above, with N147Y, M323T counted along it
Sequence of Histamine H4 receptor (Homo sapiens, UniProt Q9H3N8, T178A) (Q9H3N8 whole entry T178A): as the sequence (Q9H3N8 whole entry T323M) above, with T178A, M323T counted along it

As for `CCCCN/C(=N/C1CCCC1)SCCCc1c[nH]cn1`, the Ki – broadly, a dissociation constant, usually derived from enzyme kinetics or from competition with a known ligand – at Histamine H3 receptor was 46.8 nM; on Histamine H4 receptor [1], 16.2 nM.
The corresponding values for `CCCCN/C(=N/Cc1ccc(Cl)c(Cl)c1)SCCCc1c[nH]cn1` are 4.68 nM and 89.1 nM.
For `CC(C)(C)N/C(=N/C1CCCC1)SCCCc1c[nH]cn1`, in that order: 67.6 nM and 29.5 nM.
For `O=[N+]([O-])c1ccc(C/N=C(/NC2CCCCC2)SCCCc2c[nH]cn2)cc1`, in that order: 1.15 nM and 135 nM.
For `Clc1ccc(C/N=C(/NCc2ccccc2)SCCCc2c[nH]cn2)cc1`, the Ki on Histamine H3 receptor was 17 nM; at Histamine H4 receptor [1] it was 229 nM.
For `c1nc(CCCS/C(=N\C2CCCC2)NC2CCCCC2)c[nH]1`, in that order: 18.6 nM and 31.6 nM.
The corresponding values for `CCCCN/C(=N/Cc1ccc(Cl)cc1)SCCCc1c[nH]cn1` are 4.9 nM and 89.1 nM.
Take `Clc1ccc(CN=C(NC2CCCCC2)SCCCc2cnc[nH]2)cc1`: the Ki was 12.6 nM on Histamine H4 receptor [2]; 63.1 nM on Histamine H4 receptor [3]; 158 nM on Histamine H4 receptor [4]; 12.6 nM at Histamine H4 receptor [5]; 316 nM on Histamine H4 receptor [6]; 1.05 nM at Histamine H3 receptor. For the same molecule, the Ki at Histamine H4 receptor [1] was 47.9 nM; at Histamine H4 receptor [7] it was 12.6 nM.
Turning to `c1ccc(CN/C(=N/C2CCCC2)SCCCc2c[nH]cn2)cc1`, the Ki at Histamine H3 receptor and at Histamine H4 receptor [1] was 42.7 nM in each case.
On to `Clc1ccc(C/N=C(/NC2CCCCC2)SCCCc2c[nH]cn2)cc1Cl`, for which the Ki at Histamine H3 receptor was 1.02 nM; at Histamine H4 receptor [1] it was 148 nM.
`N#Cc1ccc(C/N=C(/NC2CCCCC2)SCCCc2c[nH]cn2)cc1`: the Ki on Histamine H3 receptor was 1.62 nM; on Histamine H4 receptor [1] it was 126 nM.
The corresponding values for `Clc1ccc(C/N=C(/NCc2ccccc2)SCCCc2c[nH]cn2)cc1Cl` are 32.4 nM and 380 nM.
The corresponding values for `c1ccc(CN/C(=N/C2CCCCC2)SCCCc2c[nH]cn2)cc1` are 9.77 nM and 75.9 nM.
In the case of `NC(=NCc1ccc(Cl)cc1)SCCCc1cnc[nH]1` [CLOBENPROPIT], the Ki at Histamine H4 receptor [2] is 1.58 nM; on Histamine H4 receptor [3], 10 nM; on Histamine H4 receptor [4] it was 50.1 nM; at Histamine H4 receptor [5], 1 nM; on Histamine H4 receptor [6] it was 15.8 nM; at Histamine H4 receptor [7], 2.51 nM.
